# Key:
# [1] = molecular target: T1, D(4) dopamine receptor (Homo sapiens, UniProt P21917); test: Displacement of [3H]-Spiperone from human recombinant dopamine D4 receptor expressed in CHOK1 cells; type: cell-based, CHO-K1
# T1 sequence (P21917 whole entry): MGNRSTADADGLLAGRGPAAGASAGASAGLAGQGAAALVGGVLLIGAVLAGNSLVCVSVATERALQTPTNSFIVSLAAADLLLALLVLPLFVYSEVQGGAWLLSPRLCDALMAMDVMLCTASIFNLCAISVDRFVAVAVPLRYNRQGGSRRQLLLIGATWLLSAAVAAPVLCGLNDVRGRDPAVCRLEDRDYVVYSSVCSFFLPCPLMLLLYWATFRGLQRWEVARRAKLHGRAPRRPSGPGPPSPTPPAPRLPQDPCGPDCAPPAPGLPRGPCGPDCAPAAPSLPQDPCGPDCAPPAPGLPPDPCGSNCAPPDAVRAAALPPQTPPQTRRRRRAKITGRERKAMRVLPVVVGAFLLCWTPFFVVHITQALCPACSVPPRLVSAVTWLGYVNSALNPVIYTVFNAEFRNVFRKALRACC
# Summary of the method: (§1)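 Radioligand binding at human D4 receptor using [3H]-spiperone, run as a contract assay in duplicate. IC50 and Ki were derived from concentration–response data. Single-point values are % inhibition of specific binding at 10 µM test compound.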
# [2] = molecular target: T2, D(4) dopamine receptor (Homo sapiens) (UniProt P21917); test: Displacement of [3H]-Spiperone from human recombinant dopamine D4 receptor expressed in CHOK1 cells at 10 uM relative to control; type: cell-based; details: CHO-K1; summary of the method: as §1
# T2 sequence (whole entry): T1 sequence (P21917 whole entry)
# [3] = molecular target: D(1A) dopamine receptor (Homo sapiens, UniProt P21728); test: Displacement of [3H]-SCH-23390 from human recombinant dopamine D1 receptor expressed in CHO cells at 10 uM relative to control; type: cell-based
# D(1A) dopamine receptor, sequence (P21728 whole entry): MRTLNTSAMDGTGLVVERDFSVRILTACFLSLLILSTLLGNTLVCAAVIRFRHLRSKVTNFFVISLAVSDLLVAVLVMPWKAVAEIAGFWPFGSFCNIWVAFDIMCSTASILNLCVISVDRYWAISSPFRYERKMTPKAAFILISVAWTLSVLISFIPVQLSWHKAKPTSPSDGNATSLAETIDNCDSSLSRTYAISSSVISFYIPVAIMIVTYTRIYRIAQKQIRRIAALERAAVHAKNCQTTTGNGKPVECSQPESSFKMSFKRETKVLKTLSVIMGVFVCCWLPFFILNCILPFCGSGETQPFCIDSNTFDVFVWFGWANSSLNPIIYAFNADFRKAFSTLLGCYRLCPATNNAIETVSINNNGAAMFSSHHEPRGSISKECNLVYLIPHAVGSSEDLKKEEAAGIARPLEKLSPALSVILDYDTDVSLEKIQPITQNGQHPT
# Summary of the method: (§2)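 Off-target dopamine receptor radioligand binding (D1, D2L, D2S, D3, D5), run as a contract assay. Test compound at a single concentration of 10 µM, reported as % inhibition of specific binding, measured in duplicate.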
# [4] = molecular target: D(1B) dopamine receptor (Homo sapiens, UniProt P21918); test: Displacement of [3H]-SCH-23390 from human recombinant dopamine D5 receptor expressed in CHO cells at 10 uM relative to control; type: cell-based; summary of the method: as §2
# D(1B) dopamine receptor, sequence (P21918 whole entry): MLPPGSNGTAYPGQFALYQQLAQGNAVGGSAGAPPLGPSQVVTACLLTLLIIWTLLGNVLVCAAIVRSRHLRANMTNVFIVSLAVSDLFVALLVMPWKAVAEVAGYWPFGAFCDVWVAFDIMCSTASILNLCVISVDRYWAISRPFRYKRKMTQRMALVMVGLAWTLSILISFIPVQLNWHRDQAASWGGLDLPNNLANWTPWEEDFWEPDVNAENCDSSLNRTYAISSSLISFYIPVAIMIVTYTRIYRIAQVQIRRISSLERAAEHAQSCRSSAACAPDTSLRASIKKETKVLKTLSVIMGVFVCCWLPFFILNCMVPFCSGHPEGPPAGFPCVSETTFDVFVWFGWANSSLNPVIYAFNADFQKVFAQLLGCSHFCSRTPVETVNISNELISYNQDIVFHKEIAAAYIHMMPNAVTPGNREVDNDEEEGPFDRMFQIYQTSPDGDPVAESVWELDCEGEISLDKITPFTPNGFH
# [5] = Plasma concentration in rat at 0.25 mg/kg, iv administered through cassette dosing at 0.25 hrs; type: ADME, organism-based
# [6] = molecular target: T3, D(2) dopamine receptor (Homo sapiens, UniProt P14416); test: Displacement of [3H]-Spiperone from human recombinant dopamine D2L receptor expressed in CHO cells at 10 uM relative to control; type: cell-based; summary of the method: as §2
# T3 sequence (P14416 whole entry): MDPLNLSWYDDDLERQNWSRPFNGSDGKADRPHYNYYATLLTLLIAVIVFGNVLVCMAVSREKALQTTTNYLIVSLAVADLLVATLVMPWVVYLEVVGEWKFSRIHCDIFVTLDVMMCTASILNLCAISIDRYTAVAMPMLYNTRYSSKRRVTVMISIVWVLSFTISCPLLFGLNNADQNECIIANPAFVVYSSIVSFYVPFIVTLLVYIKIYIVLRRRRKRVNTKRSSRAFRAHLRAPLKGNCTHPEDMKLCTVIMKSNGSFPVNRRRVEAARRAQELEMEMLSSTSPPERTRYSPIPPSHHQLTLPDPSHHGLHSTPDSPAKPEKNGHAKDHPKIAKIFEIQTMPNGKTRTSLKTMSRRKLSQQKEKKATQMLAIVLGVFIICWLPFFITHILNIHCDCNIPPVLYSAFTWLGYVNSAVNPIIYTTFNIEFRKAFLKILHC
# [7] = Ratio of drug level in brain to plasma in rat at 0.25 mg/kg, iv administered through cassette dosing at 0.25 hrs; type: ADME, organism-based
# [8] = test system: Plasma; test: Fraction unbound in rat plasma by equilibrium dialysis method; type: ADME, cell-free
# [9] = Drug uptake in rat brain at 0.25 mg/kg, iv administered through cassette dosing at 0.25 hrs; type: ADME, organism-based; details: read-out: Drug uptake
# [10] = Fraction unbound in human plasma by equilibrium dialysis method; type: ADME, cell-free
# [11] = molecular target: D(3) dopamine receptor (Homo sapiens, UniProt P35462); test: Displacement of [3H]-Spiperone from human recombinant dopamine D3 receptor expressed in CHO cells at 10 uM relative to control; type: cell-based; summary of the method: as §2
# D(3) dopamine receptor, sequence (P35462 whole entry): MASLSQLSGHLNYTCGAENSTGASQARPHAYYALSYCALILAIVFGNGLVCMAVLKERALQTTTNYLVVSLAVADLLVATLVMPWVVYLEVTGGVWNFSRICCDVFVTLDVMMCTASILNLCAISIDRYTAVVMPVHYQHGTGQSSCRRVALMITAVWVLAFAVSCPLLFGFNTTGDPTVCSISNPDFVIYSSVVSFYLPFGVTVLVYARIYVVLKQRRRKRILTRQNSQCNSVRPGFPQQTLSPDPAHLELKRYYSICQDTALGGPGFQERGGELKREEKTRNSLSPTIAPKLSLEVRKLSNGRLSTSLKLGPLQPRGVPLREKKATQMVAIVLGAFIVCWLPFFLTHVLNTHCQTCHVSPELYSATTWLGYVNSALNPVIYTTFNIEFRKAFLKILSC
# [12] = molecular target: T3, D(2) dopamine receptor; test: Displacement of [3H]-Spiperone from human recombinant dopamine D2S receptor expressed in CHO cells at 10 uM relative to control; type: cell-based; summary of the method: as §2
SMILES,IC50 [1] [nM],Ki [1] [nM],Fu [8],Fu [10],also measured
Fc1ccc(CN2CCO[C@H](COc3ccccc3)C2)cc1Cl,62,170,–,–,–
COc1ccc(CN2CCO[C@H](COc3ccccn3)C2)cc1,–,–,–,–,inhibition [2]: 57%
COc1ccc(CN2CCO[C@H](COc3ccccc3)C2)cc1F,56,14.3,0.037,0.031,inhibition [3]: < 50%; inhibition [4]: < 50%; concentration at 0.25 h [5]: 14.7 ng/mL; inhibition [6]: 78%; Kp [7]: 7.38; concentration at 0.25 h [9]: 108 ng/g; inhibition [11]: < 50%; inhibition [12]: 76%
Clc1ccc(CN2CCO[C@H](COc3ccccc3)C2)cc1,150,42,0.007,0.007,concentration at 0.25 h [5]: 42.5 ng/mL; Kp [7]: 4.62; concentration at 0.25 h [9]: 197 ng/g
Cn1ncc2cc(CN3CCO[C@H](COc4ccccc4)C3)ccc21,170,47,0.074,0.039,concentration at 0.25 h [5]: 37.3 ng/mL; Kp [7]: 2.23; concentration at 0.25 h [9]: 83.1 ng/g
Clc1ccc(CN2CCO[C@H](COc3cncnc3)C2)cc1,–,–,–,–,inhibition [2]: 76%
c1ccc(OC[C@@H]2CN(Cc3ccc4ccccc4c3)CCO2)cc1,64,17.8,–,–,–
Fc1cc(CN2CCO[C@H](COc3ccccc3)C2)ccc1C(F)(F)F,58,16.2,0.007,0.002,–
COc1cccc(OC[C@@H]2CN(Cc3ccc(Cl)cc3)CCO2)c1,130,36,–,–,–
COc1cc(CN2CCO[C@H](COc3cccc(C#N)c3)C2)ccc1Cl,100,28,–,–,–
COc1ccc(CN2CCO[C@H](COc3ncccn3)C2)cc1,–,–,–,–,inhibition [2]: 8%
COc1ccc(OC[C@@H]2CN(Cc3ccc(Cl)cc3)CCO2)cc1,150,42,–,–,–
COc1cc(CN2CCO[C@H](COc3cccc(F)c3)C2)ccc1Cl,37,10.1,0.014,0.011,inhibition [12]: < 50%
COc1cc(CN2CCO[C@H](COc3ccccc3)C2)ccc1Cl,42,11.6,0.025,0.01,inhibition [3]: < 50%; inhibition [4]: < 50%; inhibition [6]: 52%; inhibition [11]: < 50%; inhibition [12]: 60%
COc1ccc(CN2CCO[C@H](COc3cccc(F)n3)C2)cc1Cl,260,73,–,–,–
COc1ccc(CN2CCO[C@H](COc3cccc(F)c3)C2)cc1Cl,39,10.8,0.013,0.006,inhibition [12]: < 50%
Clc1ccc(CN2CCO[C@H](COc3ccccc3)C2)cc1Cl,97,27,0.006,0.002,–
c1ccc(OC[C@@H]2CN(Cc3ncn4ccccc34)CCO2)cc1,130,35,–,–,inhibition [12]: < 50%
Fc1ccc2c(CN3CCO[C@H](COc4ccccc4)C3)c[nH]c2c1,18.9,5.2,0.047,0.017,inhibition [3]: < 50%; inhibition [4]: < 50%; inhibition [6]: 78%; inhibition [11]: < 50%; inhibition [12]: 76%
COc1cc(CN2CCO[C@H](COc3cccc(F)n3)C2)ccc1Cl,–,–,–,–,inhibition [2]: -3%
Fc1ccc2c(CN3CCO[C@H](COc4cccc(F)n4)C3)c[nH]c2c1,76,21,0.015,0.009,inhibition [12]: < 50%
Fc1cccc2[nH]cc(CN3CCO[C@H](COc4ccccc4)C3)c12,3830,1060,–,–,–
Clc1ccc2[nH]cc(CN3CCO[C@H](COc4ccccc4)C3)c2c1,130,37,–,–,–
Fc1cccc(OC[C@@H]2CN(Cc3ccc(Cl)cc3)CCO2)n1,460,130,–,–,–
COc1ccc(CN2CCO[C@H](COc3cccc(F)c3)C2)cc1,92,26,–,–,–
COc1ccc(CN2CCO[C@H](COc3cccc(C#N)c3)C2)cc1Cl,130,36,–,–,–
Clc1ccc(CN2CCO[C@H](COc3ncccn3)C2)cc1,–,–,–,–,inhibition [2]: 31%
COc1ccc2c(CN3CCO[C@H](COc4ccccc4)C3)c[nH]c2c1,19.5,5.4,0.075,0.037,inhibition [3]: < 50%; inhibition [4]: < 50%; inhibition [6]: 87%; inhibition [11]: 70%; inhibition [12]: 82%

# From ChEMBL document CHEMBL3792377, “Synthesis and characterization of a series of chiral alkoxymethyl morpholine analogs as dopamine receptor 4 (D4R) antagonists” (Bioorg Med Chem Lett, 2016)
